Laboratory results published in ChEMBL document CHEMBL1275351, “Novel spirotetracyclic zwitterionic dual H(1)/5-HT(2A) receptor antagonists for the treatment of sleep disorders” (J Med Chem, 2010).

Tests used:
Histamine H1 receptor [1] = molecular target: Histamine H1 receptor (Homo sapiens, UniProt P35367); experiment: Antagonist activity against human histamine H1 receptor expressed in CHO cells by FLIPR assay; assay type: functional, cell-based
[2] = molecular target: 5-hydroxytryptamine receptor 2B (Homo sapiens, UniProt P41595); experiment: Antagonist activity at human 5HT2B receptor expressed in human SH-SY5Y cells by FLIPR assay
5-hydroxytryptamine receptor 2B, sequence (P41595 whole entry): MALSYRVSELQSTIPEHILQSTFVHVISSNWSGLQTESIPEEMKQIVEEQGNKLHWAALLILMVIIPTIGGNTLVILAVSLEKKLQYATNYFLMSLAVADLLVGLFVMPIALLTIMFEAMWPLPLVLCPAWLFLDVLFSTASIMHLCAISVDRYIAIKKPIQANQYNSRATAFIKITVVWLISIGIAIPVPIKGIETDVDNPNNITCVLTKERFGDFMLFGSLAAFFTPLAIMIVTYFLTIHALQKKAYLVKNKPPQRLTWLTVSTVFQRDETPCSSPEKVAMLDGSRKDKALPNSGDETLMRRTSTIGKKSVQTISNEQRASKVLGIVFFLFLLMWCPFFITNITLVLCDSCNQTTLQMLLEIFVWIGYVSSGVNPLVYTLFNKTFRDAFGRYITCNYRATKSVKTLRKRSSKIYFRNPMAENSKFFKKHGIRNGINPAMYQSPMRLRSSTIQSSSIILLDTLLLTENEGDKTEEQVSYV

[3] = molecular target: 5-hydroxytryptamine receptor 2A (Homo sapiens, UniProt P28223); experiment: Antagonist activity at human 5HT2A receptor expressed in HEK cells assessed as inhibition of intracellular calcium accumulation by aequorin assay; assay type: functional, cell-based, HEK293
5-hydroxytryptamine receptor 2A (Homo sapiens, UniProt P28223), sequence (P28223 whole entry): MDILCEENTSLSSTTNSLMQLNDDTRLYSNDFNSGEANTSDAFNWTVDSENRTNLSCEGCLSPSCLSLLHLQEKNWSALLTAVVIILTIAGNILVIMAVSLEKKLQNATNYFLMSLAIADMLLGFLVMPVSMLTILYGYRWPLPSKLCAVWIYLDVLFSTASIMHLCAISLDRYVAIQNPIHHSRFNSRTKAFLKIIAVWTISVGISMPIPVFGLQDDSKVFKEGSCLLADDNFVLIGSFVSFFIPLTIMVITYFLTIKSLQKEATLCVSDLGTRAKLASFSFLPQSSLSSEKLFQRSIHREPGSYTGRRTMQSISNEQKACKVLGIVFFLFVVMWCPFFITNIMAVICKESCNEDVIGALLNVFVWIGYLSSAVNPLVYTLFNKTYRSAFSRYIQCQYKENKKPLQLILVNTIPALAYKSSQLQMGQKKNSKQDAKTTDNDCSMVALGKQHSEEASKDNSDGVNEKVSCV

[4] = molecular target: T1, 5-hydroxytryptamine receptor 2C (Homo sapiens, UniProt P28335); experiment: Antagonist activity at human 5HT2C receptor expressed in human SH-SY5Y cells by FLIPR assay; assay type: functional, cell-based
T1 sequence (P28335 whole entry): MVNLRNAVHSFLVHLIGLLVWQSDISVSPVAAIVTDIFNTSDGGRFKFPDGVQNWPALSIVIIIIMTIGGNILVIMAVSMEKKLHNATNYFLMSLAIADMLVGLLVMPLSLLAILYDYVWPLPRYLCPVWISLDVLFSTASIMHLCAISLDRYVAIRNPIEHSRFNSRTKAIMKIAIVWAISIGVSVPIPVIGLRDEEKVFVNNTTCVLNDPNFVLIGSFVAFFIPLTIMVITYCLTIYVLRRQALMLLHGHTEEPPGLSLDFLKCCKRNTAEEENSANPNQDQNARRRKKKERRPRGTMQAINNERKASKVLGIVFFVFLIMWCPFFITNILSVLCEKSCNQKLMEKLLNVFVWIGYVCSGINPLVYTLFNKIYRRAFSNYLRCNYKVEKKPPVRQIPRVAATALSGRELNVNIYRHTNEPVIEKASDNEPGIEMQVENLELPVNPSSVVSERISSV

Histamine H1 receptor [5] = molecular target: Histamine H1 receptor (Rattus norvegicus, UniProt P31390); experiment: Displacement of [3H]pyrilamine from histamine H1 receptor in Sprague-Dawley rat cortical membrane by liquid scintillation counting
Histamine H1 receptor (Rattus norvegicus, UniProt P31390), sequence (P31390 whole entry): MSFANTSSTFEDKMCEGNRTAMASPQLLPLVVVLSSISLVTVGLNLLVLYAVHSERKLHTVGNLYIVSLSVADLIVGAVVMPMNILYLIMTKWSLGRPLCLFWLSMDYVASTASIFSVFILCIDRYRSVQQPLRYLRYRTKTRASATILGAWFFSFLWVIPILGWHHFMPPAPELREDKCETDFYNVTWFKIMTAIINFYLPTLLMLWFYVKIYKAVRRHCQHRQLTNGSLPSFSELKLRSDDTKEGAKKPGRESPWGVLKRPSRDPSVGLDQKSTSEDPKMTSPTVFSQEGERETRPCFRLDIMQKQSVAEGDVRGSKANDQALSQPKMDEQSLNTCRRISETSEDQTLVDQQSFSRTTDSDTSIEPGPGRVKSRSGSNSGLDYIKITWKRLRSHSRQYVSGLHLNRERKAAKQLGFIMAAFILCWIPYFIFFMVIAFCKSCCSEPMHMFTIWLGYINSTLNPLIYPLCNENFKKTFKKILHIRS
Method in brief: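 Cerebral cortex membranes from male Sprague-Dawley rats (200-250 g), 150 μg/well. Incubated with 0.6 nM [3H]pyrilamine in 50 mM HEPES, pH 7.4, for 2 h at room temperature. Filtered on PEI-soaked GF/B and counted by scintillation. Nonspecific binding with 10 μM cetirizine. Ki by Cheng-Prusoff; mean of two experiments in duplicate.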

Cytochrome P450 3A4 = Cytochrome P450 3A4 (Homo sapiens, UniProt P08684); experiment: Inhibition of human CYP3A4 transfected in bactosome expression system by spectrofluorimetry; assay type: ADME
Cytochrome P450 3A4, sequence (P08684 whole entry): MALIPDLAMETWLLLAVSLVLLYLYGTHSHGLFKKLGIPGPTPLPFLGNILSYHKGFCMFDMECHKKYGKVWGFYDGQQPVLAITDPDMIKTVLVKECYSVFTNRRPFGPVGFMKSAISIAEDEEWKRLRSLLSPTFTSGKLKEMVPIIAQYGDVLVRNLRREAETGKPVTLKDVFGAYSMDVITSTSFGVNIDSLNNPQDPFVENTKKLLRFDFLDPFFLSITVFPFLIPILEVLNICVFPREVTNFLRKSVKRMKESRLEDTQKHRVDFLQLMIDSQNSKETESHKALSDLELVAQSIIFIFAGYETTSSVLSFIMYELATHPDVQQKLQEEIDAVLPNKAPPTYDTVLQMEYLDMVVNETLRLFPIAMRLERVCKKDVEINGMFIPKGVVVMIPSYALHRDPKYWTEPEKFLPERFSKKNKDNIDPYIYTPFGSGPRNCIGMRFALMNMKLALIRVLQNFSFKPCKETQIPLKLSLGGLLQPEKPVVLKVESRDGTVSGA
Method in brief: (§1)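 Recombinant human CYP Bactosomes (0.1 mg/mL) in 50 mM phosphate buffer, pH 7.4. Compound at 0.1-10 μM was preincubated with fluorogenic substrate for 10 min at 37 °C, and the reaction was started with an NADPH regenerating system. Metabolite fluorescence was followed for 10 min. Substrates: 1A2 ethoxyresorufin 0.5 μM; 2C9 FCA 50 μM; 2C19 BMC 10 μM; 2D6 MMC 10 μM; 3A4 DEF 1 μM or 7-BQ 25 μM. Run in triplicate.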

[6] = Volume of distribution at steady state in Sprague-Dawley rat at 1 mg/kg, iv and 3 mg/kg, po; assay type: ADME, organism-based; conditions: in vivo, read-out: Vdss
Method in brief: (§2)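 Male Sprague-Dawley rats, cassette dosing. Compounds were given as an iv bolus and as an oral suspension. Blood samples were taken at intervals up to 24 h, processed by protein precipitation and analysed by HPLC-MS/MS.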

[7] = Half life in Sprague-Dawley rat at 1 mg/kg, iv and 3 mg/kg, po; assay type: ADME, organism-based; conditions: in vivo; method in brief: as §2
[8] = molecular target: 5-hydroxytryptamine receptor 2A (Rattus norvegicus, UniProt P14842); experiment: Displacement of [3H]ketanserin from 5HT2A receptor in Sprague-Dawley rat cortical membrane by liquid scintillation counting
5-hydroxytryptamine receptor 2A (Rattus norvegicus, UniProt P14842), sequence (P14842 whole entry): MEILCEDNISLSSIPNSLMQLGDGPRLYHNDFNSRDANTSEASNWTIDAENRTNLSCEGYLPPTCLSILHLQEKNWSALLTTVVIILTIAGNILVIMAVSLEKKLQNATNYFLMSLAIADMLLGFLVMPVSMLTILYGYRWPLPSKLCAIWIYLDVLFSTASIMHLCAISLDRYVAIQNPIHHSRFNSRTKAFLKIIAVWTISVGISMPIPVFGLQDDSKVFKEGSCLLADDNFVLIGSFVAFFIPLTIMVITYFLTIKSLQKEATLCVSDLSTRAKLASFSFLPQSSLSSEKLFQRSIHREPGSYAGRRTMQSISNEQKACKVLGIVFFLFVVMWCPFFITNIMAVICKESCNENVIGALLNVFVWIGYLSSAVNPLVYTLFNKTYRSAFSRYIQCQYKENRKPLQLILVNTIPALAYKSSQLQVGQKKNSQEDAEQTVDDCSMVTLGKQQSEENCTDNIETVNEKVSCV
Method in brief: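 Cerebral cortex membranes from male Sprague-Dawley rats (200-250 g), 50 μg/well. Incubated with 1 nM [3H]ketanserin in 50 mM Tris-HCl, 10 mM MgCl2, pH 7.4, for 1 h at 37 °C with shaking. Filtered on PEI-soaked GF/B and counted by scintillation. Nonspecific binding with 10 μM mianserin. Ki by Cheng-Prusoff; mean of two experiments in duplicate.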

[9] = Fraction unbound in rat brain; assay type: ADME, tissue-based
Cytochrome P450 2D6 = Cytochrome P450 2D6 (Homo sapiens, UniProt P10635); experiment: Inhibition of human CYP2D6 transfected in bactosome expression system by spectrofluorimetry; assay type: ADME; method in brief: as §1
Cytochrome P450 2D6, sequence (P10635 whole entry): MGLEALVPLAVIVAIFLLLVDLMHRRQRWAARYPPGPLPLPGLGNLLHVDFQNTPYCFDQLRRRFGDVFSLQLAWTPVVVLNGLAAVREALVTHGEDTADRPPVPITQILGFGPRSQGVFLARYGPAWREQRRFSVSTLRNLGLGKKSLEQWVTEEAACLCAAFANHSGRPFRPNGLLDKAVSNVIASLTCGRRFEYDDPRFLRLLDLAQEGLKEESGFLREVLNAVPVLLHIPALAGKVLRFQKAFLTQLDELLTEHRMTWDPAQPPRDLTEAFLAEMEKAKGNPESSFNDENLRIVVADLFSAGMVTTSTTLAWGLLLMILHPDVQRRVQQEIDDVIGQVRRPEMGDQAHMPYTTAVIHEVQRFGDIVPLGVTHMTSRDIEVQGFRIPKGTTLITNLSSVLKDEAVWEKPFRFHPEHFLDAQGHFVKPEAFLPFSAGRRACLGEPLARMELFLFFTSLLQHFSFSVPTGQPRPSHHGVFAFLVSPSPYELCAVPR

Cytochrome P450 1A2 = molecular target: T2, Cytochrome P450 1A2 (Homo sapiens, UniProt P05177); experiment: Inhibition of human CYP1A2 transfected in bactosome expression system by spectrofluorimetry; assay type: ADME; method in brief: as §1
T2 sequence (P05177 whole entry): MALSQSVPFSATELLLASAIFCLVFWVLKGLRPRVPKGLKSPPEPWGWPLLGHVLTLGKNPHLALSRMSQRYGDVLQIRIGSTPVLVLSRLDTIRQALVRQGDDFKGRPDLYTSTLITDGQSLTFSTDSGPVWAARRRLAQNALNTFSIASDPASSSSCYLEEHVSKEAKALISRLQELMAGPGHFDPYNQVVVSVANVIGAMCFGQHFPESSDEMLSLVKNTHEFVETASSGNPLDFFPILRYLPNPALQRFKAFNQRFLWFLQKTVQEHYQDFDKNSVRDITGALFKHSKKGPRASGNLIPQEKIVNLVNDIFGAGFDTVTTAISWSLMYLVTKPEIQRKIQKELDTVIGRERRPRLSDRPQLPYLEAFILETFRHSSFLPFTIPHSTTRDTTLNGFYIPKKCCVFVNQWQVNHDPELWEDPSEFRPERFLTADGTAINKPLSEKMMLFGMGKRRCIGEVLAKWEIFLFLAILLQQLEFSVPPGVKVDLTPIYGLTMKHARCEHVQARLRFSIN

[10] = Oral bioavailability in Sprague-Dawley rat at 3 mg/kg; assay type: ADME, organism-based; conditions: in vivo; method in brief: as §2
Cytochrome P450 2C9 = Cytochrome P450 2C9 (Homo sapiens, UniProt P11712); experiment: Inhibition of human CYP2C9 transfected in bactosome expression system by spectrofluorimetry; assay type: ADME; method in brief: as §1
Cytochrome P450 2C9, sequence (P11712 whole entry): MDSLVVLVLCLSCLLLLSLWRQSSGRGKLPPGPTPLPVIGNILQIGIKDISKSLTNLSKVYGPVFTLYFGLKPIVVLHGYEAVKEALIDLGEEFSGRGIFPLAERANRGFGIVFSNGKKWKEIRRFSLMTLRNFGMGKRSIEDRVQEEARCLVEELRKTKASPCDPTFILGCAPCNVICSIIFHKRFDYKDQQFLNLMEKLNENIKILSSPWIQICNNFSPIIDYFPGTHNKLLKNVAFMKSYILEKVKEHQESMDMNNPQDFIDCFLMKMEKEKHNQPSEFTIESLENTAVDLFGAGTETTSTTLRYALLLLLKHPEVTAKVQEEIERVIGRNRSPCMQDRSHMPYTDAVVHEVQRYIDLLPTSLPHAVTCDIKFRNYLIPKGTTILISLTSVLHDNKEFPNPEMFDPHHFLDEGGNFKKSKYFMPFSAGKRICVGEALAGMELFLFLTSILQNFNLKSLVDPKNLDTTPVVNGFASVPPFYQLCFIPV

Cytochrome P450 2C19 = Cytochrome P450 2C19 (Homo sapiens, UniProt P33261); experiment: Inhibition of human CYP2C19 transfected in bactosome expression system by spectrofluorimetry; assay type: ADME; method in brief: as §1
Cytochrome P450 2C19, sequence (P33261 whole entry): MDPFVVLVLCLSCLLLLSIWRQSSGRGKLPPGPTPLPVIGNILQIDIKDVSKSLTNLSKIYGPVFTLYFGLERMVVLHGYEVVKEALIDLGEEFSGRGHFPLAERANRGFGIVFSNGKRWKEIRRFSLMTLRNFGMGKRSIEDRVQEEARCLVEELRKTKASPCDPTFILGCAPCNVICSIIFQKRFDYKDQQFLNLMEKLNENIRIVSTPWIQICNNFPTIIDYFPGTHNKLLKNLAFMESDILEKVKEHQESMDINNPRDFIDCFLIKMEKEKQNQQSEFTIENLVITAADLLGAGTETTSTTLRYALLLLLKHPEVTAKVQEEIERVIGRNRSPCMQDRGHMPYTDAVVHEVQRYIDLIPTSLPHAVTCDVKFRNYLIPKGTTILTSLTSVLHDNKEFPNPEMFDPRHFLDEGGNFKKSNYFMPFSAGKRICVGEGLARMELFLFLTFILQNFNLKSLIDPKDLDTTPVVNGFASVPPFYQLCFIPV

[11] = Fraction unbound in rat blood; assay type: ADME, tissue-based
[12] = Ratio of drug level in brain to blood in Sprague-Dawley rat at 1 mg/kg, iv and 3 mg/kg, po; assay type: ADME, organism-based; conditions: read-out: BBR
Method in brief: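 Male Sprague-Dawley rats, cassette dosing, iv bolus or oral suspension. Blood and brain levels were measured by protein precipitation and HPLC-MS/MS. Brain:blood ratio was taken from AUC0-8h after oral dosing, or at 1 h after iv dosing for one compound.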

[13] = Blood clearance in Sprague-Dawley rat at 1 mg/kg, iv and 3 mg/kg, po; assay type: ADME, organism-based; conditions: whole blood; method in brief: as §2
[14] = molecular target: Voltage-gated inwardly rectifying potassium channel KCNH2 (Homo sapiens, UniProt Q12809); experiment: Displacement of [3H]dofetilide from human ERG by scintillation proximity assay

Histamine H1 receptor (Homo sapiens, UniProt P35367), sequence (P35367 whole entry): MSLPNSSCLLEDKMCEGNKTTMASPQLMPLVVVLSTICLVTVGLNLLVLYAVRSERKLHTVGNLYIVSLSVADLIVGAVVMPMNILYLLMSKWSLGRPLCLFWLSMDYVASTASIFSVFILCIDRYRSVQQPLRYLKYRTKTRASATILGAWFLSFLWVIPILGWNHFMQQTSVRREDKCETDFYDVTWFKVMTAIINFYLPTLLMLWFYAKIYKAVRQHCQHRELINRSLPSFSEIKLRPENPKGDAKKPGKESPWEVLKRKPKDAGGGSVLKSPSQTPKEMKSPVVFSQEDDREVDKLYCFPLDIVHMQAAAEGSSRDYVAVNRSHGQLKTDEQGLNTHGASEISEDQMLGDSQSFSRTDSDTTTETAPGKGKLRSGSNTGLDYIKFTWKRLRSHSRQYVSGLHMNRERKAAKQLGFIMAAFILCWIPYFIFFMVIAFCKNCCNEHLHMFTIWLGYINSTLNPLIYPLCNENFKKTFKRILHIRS

Compound	Ki (Histamine H1 receptor [1])	Ki [2]	Ki [3]	Ki [4]	other results
O=C(O)C1(F)CCCN(C2CC[C@]3(Cc4ccccc4Cc4ccccc43)C2)C1 (some centres not stated)	794 nM	> 2000 nM	79.4 nM	1580 nM	
O=C(O)C1=CCN(C2CCC3(Cc4ccccc4Oc4ccccc43)C2)CC1 (configuration not stated)	50.1 nM	> 2000 nM	25.1 nM	1000 nM	Ki (Histamine H1 receptor [5]): 20 nM; IC50 (Cytochrome P450 3A4): > 10000 nM; Vd [6]: 2.7 L/kg; half-life [7]: 3 h; Ki [8]: 105 nM; fraction unbound [9]: 0.027; IC50 (Cytochrome P450 2D6): > 10000 nM; IC50 (Cytochrome P450 1A2): > 10000 nM; bioavailability [10]: 37%; IC50 (Cytochrome P450 2C9): > 10000 nM; IC50 (Cytochrome P450 2C19): > 10000 nM; fraction unbound [11]: 0.103; Kp [12]: 1.8; clearance [13]: 16 mL/min/kg
O=C(O)C1=CCCN(C2CCC3(Cc4ccccc4Oc4ccccc43)C2)C1 (configuration not stated)	100 nM	> 2000 nM	398 nM	> 2000 nM	
O=C(O)C1CCN(C2CCC3(C2)C(=O)c2cc(F)ccc2Sc2ccccc23)CC1 (configuration not stated)	200 nM	> 2000 nM	126 nM	> 2000 nM	
O=C(O)C1CCN(C2CCC3(C2)C(=O)c2cc(Cl)ccc2Oc2ccccc23)CC1 (configuration not stated)	1000 nM	> 2000 nM	398 nM		
O=C(O)C1CN(C2CC[C@]3(Cc4ccccc4Cc4ccccc43)C2)CCO1 (some centres not stated)	63.1 nM	> 2000 nM	100 nM	316 nM	
O=C(O)[C@@H]1CCCN(C2CCC3(C2)C(=O)c2cc(Cl)ccc2Oc2ccccc23)C1 (some centres not stated)	200 nM	> 2000 nM	> 2000 nM		
O=C(O)[C@H]1[C@@H]2CN(C3CCC4(Cc5ccccc5Cc5ccccc54)C3)C[C@@H]21 (some centres not stated)	39.8 nM	> 2000 nM	631 nM	> 2000 nM	
O=C(O)C1=CCCN(C2CC[C@]3(Cc4ccccc4Cc4ccccc43)C2)C1 (stereo in doubt; 48)	20 nM	> 2000 nM	> 2000 nM	> 2000 nM	
O=C(O)C1=CCCN(C2CCC3(Cc4cc(F)ccc4Cc4ccccc43)C2)C1 (configuration not stated)	39.8 nM	> 2000 nM	> 759 nM	316 nM	
O=C(O)C1=CCCN(C2CC[C@]3(Cc4ccccc4Cc4ccccc43)C2)C1 (single isomer, unassigned; stereoisomer 1)	25.1 nM		126 nM	158 nM	Ki (Histamine H1 receptor [5]): 8.71 nM; IC50 (Cytochrome P450 3A4): > 10000 nM; Vd [6]: 0.4 L/kg; half-life [7]: 2.4 h; Ki [8]: 117 nM; fraction unbound [9]: 0.03; IC50 (Cytochrome P450 2D6): > 10000 nM; IC50 (Cytochrome P450 1A2): > 10000 nM; bioavailability [10]: 80%; IC50 (Cytochrome P450 2C9): > 10000 nM; IC50 (Cytochrome P450 2C19): > 10000 nM; fraction unbound [11]: 0.024; Kp [12]: 0.1; clearance [13]: 2 mL/min/kg
O=C(O)C1=CCCN(C2CC[C@@]3(Cc4ccccc4Cc4ccccc43)C2)C1 (some centres not stated)	158 nM	> 2000 nM	3980 nM	> 2000 nM	
O=C(O)[C@@H]1CCCN(C2CCC3(Cc4ccccc4Oc4ccccc43)C2)C1 (some centres not stated)	126 nM	> 2000 nM	100 nM		
O=C(O)CCNC1CC[C@]2(Cc3ccccc3Cc3ccccc32)C1 (some centres not stated)	10 nM	> 2000 nM	158 nM	100 nM	IC50 [14]: 63100 nM
O=C(O)C1=CCN(C2CCC3(Cc4ccccc4Cc4ccccc43)C2)CC1 (configuration not stated)	39.8 nM	> 2000 nM	79.4 nM	200 nM	
O=C(O)C1=CCCN(C2CCC3(C2)C(=O)c2ccccc2Cc2ccccc23)C1 (configuration not stated)	79.4 nM		> 2000 nM	> 2000 nM	
O=C(O)CCNC1CC[C@@]2(Cc3ccccc3Cc3ccccc32)C1 (some centres not stated)	25.1 nM	> 2000 nM	2000 nM	> 2000 nM	IC50 [14]: > 63100 nM
O=C(O)C1(F)CCN(C2CCC3(Cc4ccccc4Oc4ccccc43)C2)CC1 (configuration not stated)	158 nM	> 2000 nM	398 nM	> 2000 nM	

Continued, in another order:

Ki (Histamine H1 receptor [1])	Ki [2]	Ki [3]	Ki [4]	Compound	other results
12.6 nM	10 nM	12.6 nM	20 nM	CC1(C(=O)O)CCN(C2CC[C@]3(Cc4ccccc4Cc4ccccc43)C2)C1 (some centres not stated)	
79.4 nM	1580 nM	316 nM		O=C(O)C1CCN(C2CCC3(Cc4ccccc4Oc4ccccc43)C2)CC1 (configuration not stated)	
20 nM	1260 nM	63.1 nM	31.6 nM	O=C(O)[C@@H]1CCCN(C2CC[C@]3(Cc4ccccc4Cc4ccccc43)C2)C1 (some centres not stated)	
200 nM	251 nM	50.1 nM	251 nM	O=C(O)C=C1CN(C2CCC3(Cc4ccccc4Cc4ccccc43)C2)C1 (configuration not stated)	
50.1 nM	251 nM	100 nM	126 nM	O=C(O)C1(O)CCN(C2CCC3(Cc4ccccc4Cc4ccccc43)C2)CC1 (configuration not stated)	
31.6 nM	1000 nM	20 nM	20 nM	O=C(O)CC1CCN(C2CC[C@]3(Cc4ccccc4Cc4ccccc43)C2)C1 (some centres not stated)	
25.1 nM	1000 nM	631 nM	> 2510 nM	O=C(O)CC1CCN(C2CCC3(Cc4ccccc4Cc4ccccc43)C2)CC1 (configuration not stated)	
	31.6 nM		200 nM	CN1CCC(=C2c3ccccc3CC(=O)c3sccc32)CC1 [KETOTIFEN]	
316 nM	39.8 nM	50.1 nM	> 2000 nM	O=C(O)CC1CN(C2CCC3(Cc4ccccc4Cc4ccccc43)C2)C1 (configuration not stated)	
15.8 nM	100 nM	20 nM	15.8 nM	O=C(O)C1CCN(C2CC[C@]3(Cc4ccccc4Cc4ccccc43)C2)C1 (some centres not stated)	
50.1 nM	3.16 nM	39.8 nM	15.8 nM	CC1(C(=O)O)CCN(C2CCC3(Cc4ccccc4Cc4ccccc43)C2)CC1 (configuration not stated)	
100 nM	1260 nM	316 nM	200 nM	O=C(O)C1CN(C2CC[C@]3(Cc4ccccc4Cc4ccccc43)C2)CCN1 (some centres not stated)	
